# Measured values as given in ChEMBL document CHEMBL1147147 (J Med Chem, 2007).
# Tests used:
# Clostridium botulinum [1] = assay: Inhibition of botulinum neurotoxin serotype A light chain metalloprotease at 50 uM
# Procedure, shortened: (§1)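 Percent inhibition of BoNT/A light chain metalloprotease activity was measured at a single inhibitor concentration, by a method described in earlier work, in duplicate.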
# Clostridium botulinum [2] = assay: Inhibition of botulinum neurotoxin serotype A light chain metalloprotease at 20 uM; procedure, shortened: as §1
# [3] = Inhibition of botulinum neurotoxin serotype A light chain metalloprotease; parameters: species or system Clostridium botulinum
# Procedure, shortened: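 Metalloprotease activity of the BoNT/A light chain was measured by a method described in earlier work. IC50 was derived from concentration-versus-inhibition plots using seven or nine concentrations per inhibitor, averaged from duplicate determinations.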
Compound,inhibition (Clostridium botulinum [1]) [%],inhibition (Clostridium botulinum [2]) [%],IC50 [3] [µM]
COC(=O)CCC(C)[C@H]1CC[C@H]2[C@@H]3[C@H](OC(C)=O)C[C@@H]4C[C@H](OCCNc5ccnc6cc(Cl)ccc56)CC[C@]4(C)[C@H]3CC(OC(C)=O)[C@]12C (stereo partly specified),9,,
COC(=O)CCC(C)[C@H]1CC[C@H]2[C@@H]3[C@H](OC(C)=O)C[C@@H]4C[C@H](OCCNCCNc5ccnc6cc(Cl)ccc56)CC[C@]4(C)[C@H]3CC(OC(C)=O)[C@]12C (stereo partly specified),62,,
Clc1ccc2c(NCCCN(CCCNc3ccnc4cc(Cl)ccc34)CCCNc3ccnc4cc(Cl)ccc34)ccnc2c1,,67,3.2
COC(=O)CCC(C)[C@H]1CC[C@H]2[C@@H]3[C@H](OC(C)=O)C[C@@H]4C[C@H](NCCNc5ccnc6cc(Cl)ccc56)CC[C@]4(C)[C@H]3C[C@H](OC(C)=O)[C@]12C (stereo partly specified),90,,7
COC(=O)CCC(C)[C@H]1CC[C@H]2[C@@H]3[C@H](OC(C)=O)C[C@@H]4C[C@H](N)CC[C@]4(C)[C@H]3C[C@H](OC(C)=O)[C@]12C (stereo partly specified),13,,
COC(=O)CCC(C)[C@H]1CC[C@H]2[C@@H]3[C@H](OC(C)=O)C[C@@H]4C[C@@H](NCCNc5ccnc6cc(Cl)ccc56)CC[C@]4(C)[C@H]3C[C@H](OC(C)=O)[C@]12C (stereo partly specified),80,,17
COC(=O)CCC(C)[C@H]1CC[C@H]2[C@@H]3[C@H](OC(C)=O)C[C@@H]4C[C@H](OC(C)=O)CC[C@]4(C)[C@H]3C[C@H](OC(C)=O)[C@]12C (stereo partly specified),0,,
Nc1ccnc2cc(Cl)ccc12,12,,
